In ChEMBL document CHEMBL4138314, “Synthesis and Evaluation of N-Phenyl-3-sulfamoyl-benzamide Derivatives as Capsid Assembly Modulators Inhibiting Hepatitis B Virus (HBV)” (J Med Chem, 2018):
Calls of active or inactive are those of the source. No cut-off for these calls is given here.

Assays:
[1] = AUC (0 to last) in C57BL/6 mouse at 2.5 mg/kg, iv by LC-MS/MS analysis; type: ADME, organism-based; parameters: dose 2.5 mg/kg, route intravenous, time 0 - last; conditions: in vivo
[2] = Tmax in humanized mouse at 50 mg/kg, sc measured on day 1 post dose by LC-MS/MS analysis; type: ADME, organism-based; conditions: in vivo
[3] = Half life in C57BL/6 mouse at 50 mg/kg, sc by LC-MS/MS analysis; type: ADME, organism-based; conditions: in vivo
[4] = Half life in C57BL/6 mouse at 50 mg/kg, po by LC-MS/MS analysis; type: ADME, organism-based; conditions: in vivo
Procedure, shortened: (§1)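 Single-dose PK in C57BL/6 mice after intravenous or oral dosing, with oral doses of 10 and 50 mg/kg; plasma clearance and volume of distribution taken from the i.v. arm.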

[5] = Cmax in humanized mouse at 200 mg/kg, sc for 8 days measured on day 8 post last dose by LC-MS/MS analysis; type: ADME, organism-based; parameters: dose 200 mg/kg, route subcutaneous; conditions: in vivo
[6] = Drug metabolism in mouse liver microsomes at 1 uM after 15 mins by LC-MS/MS analysis; type: ADME, microsome; conditions: read-out: Drug metabolism
Procedure, shortened: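 Compound incubated 15 min with human or mouse liver microsomes; stability expressed as percent turnover (metabolised) at 15 min.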

Salmonella typhimurium = assay: Genotoxicity in Salmonella typhimurium by Ames test; type: toxicity, organism-based; conditions: salmonella enterica subsp. enterica serovar typhimurium
[7] = AUC (0 to infinity) in humanized mouse at 200 mg/kg, sc for 8 days measured on day 8 post last dose by LC-MS/MS analysis; type: ADME, organism-based; parameters: dose 200 mg/kg, route subcutaneous, time infinity; conditions: in vivo
[8] = AUC (0 to 24 hrs) in humanized mouse at 200 mg/kg, sc measured on day 1 post dose by LC-MS/MS analysis; type: ADME, organism-based; parameters: dose 200 mg/kg, time < 24 hr, route subcutaneous; conditions: in vivo
[9] = AUC (0 to infinity) in humanized mouse at 200 mg/kg, sc measured on day 1 post dose by LC-MS/MS analysis; type: ADME, organism-based; parameters: dose 200 mg/kg, route subcutaneous, time infinity; conditions: in vivo
Cytochrome P450 2D6 = Cytochrome P450 2D6 (Homo sapiens, UniProt P10635); assay: Inhibition of CYP2D6 (unknown origin); type: ADME
MDR1 (P-gp) = assay: Apparent permeability in pig LLC-PK1 cells expressing human MDR1 from apical to basolateral side in absence of P-gp inhibitor GF-120918; type: ADME, cell-based, Sus scrofa
Procedure, shortened: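 LLC-PK1-MDR1 monolayers; apical-to-basolateral apparent permeability measured without the P-gp inhibitor GF-120,918, run in parallel with an inhibitor-containing arm to form a +GF/−GF ratio.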

[10] = AUC (0 to 24 hrs) in humanized mouse at 50 mg/kg, sc for 8 days measured on day 8 post last dose by LC-MS/MS analysis; type: ADME, organism-based; parameters: time < 24 hr, dose 50 mg/kg, route subcutaneous; conditions: in vivo
[11] = AUC (0 to last) in C57BL/6 mouse at 50 mg/kg, po by LC-MS/MS analysis; type: ADME, organism-based; parameters: dose 50 mg/kg, route oral, time 0 - last; conditions: in vivo; procedure, shortened: as §1
[12] = Bioavailability in C57BL/6 mouse at 50 mg/kg, sc by LC-MS/MS analysis; type: ADME, organism-based; conditions: in vivo
[13] = Half life in C57BL/6 mouse at 2.5 mg/kg, iv by LC-MS/MS analysis; type: ADME, organism-based; conditions: in vivo; procedure, shortened: as §1
[14] = Half life in C57BL/6 mouse at 10 mg/kg, po by LC-MS/MS analysis; type: ADME, organism-based; conditions: in vivo; procedure, shortened: as §1
[15] = Unbound fraction in mouse plasma; type: ADME, cell-free
[16] = Half life in humanized mouse at 200 mg/kg, sc measured on day 1 post dose by LC-MS/MS analysis; type: ADME, organism-based; conditions: in vivo
[17] = Clearance in C57BL/6 mouse at 2.5 mg/kg, iv by LC-MS/MS analysis; type: ADME, organism-based; conditions: in vivo; procedure, shortened: as §1
HBV genotype D [18] = assay: Antiviral activity against HBV genotype D infected in human HepG2.2.15 cells assessed as inhibition of viral DNA level treated twice for 3 days measured after 6 days by real time PCR; type: functional, organism-based; conditions: Hepatitis B virus
[19] = Volume of distribution at steady state in C57BL/6 mouse at 2.5 mg/kg, iv by LC-MS/MS analysis; type: ADME, organism-based; conditions: in vivo, read-out: Vdss
[20] = Oral bioavailability in C57BL/6 mouse at 10 mg/kg by LC-MS/MS analysis; type: ADME, organism-based; conditions: in vivo
Procedure, shortened: (§2)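 Single-dose PK in C57BL/6 mice given compound intravenously and orally, with oral doses of 10 and 50 mg/kg. Plasma clearance, volume of distribution and oral bioavailability were derived from the plasma profiles.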

[21] = Tmax in C57BL/6 mouse at 50 mg/kg, po by LC-MS/MS analysis; type: ADME, organism-based; conditions: in vivo; procedure, shortened: as §2
[22] = Tmax in humanized mouse at 200 mg/kg, sc for 8 days measured on day 8 post last dose by LC-MS/MS analysis; type: ADME, organism-based; conditions: in vivo
Cytochrome P450 2C9 = Cytochrome P450 2C9 (Homo sapiens, UniProt P11712); assay: Inhibition of CYP2C9 (unknown origin); type: ADME
[23] = Cmax in humanized mouse at 50 mg/kg, sc for 8 days measured on day 8 post last dose by LC-MS/MS analysis; type: ADME, organism-based; parameters: dose 50 mg/kg, route subcutaneous; conditions: in vivo
[24] = Cmax in humanized mouse at 200 mg/kg, sc measured on day 1 post dose by LC-MS/MS analysis; type: ADME, organism-based; parameters: dose 200 mg/kg, route subcutaneous; conditions: in vivo
HBV genotype D [25] = assay: Antiviral activity against HBV genotype D infected in chimeric mouse with humanized liver assessed as reduction in HBeAg level at 200 mg/kg, sc qd for 28 days; type: functional, organism-based; conditions: hepatitis B virus genotype D
Procedure, shortened: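 HBV genotype D-infected humanized-liver chimeric mice (≥70% human hepatocyte replacement) were dosed once daily for 28 days at 200 mg/kg s.c., with oral saline and oral entecavir 0.03 mg/kg as controls. Serum HBeAg and HBsAg were followed over the study.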

Cytochrome P450 1A2 = molecular target: T1, Cytochrome P450 1A2 (Homo sapiens, UniProt P05177); assay: Inhibition of CYP1A2 (unknown origin); type: ADME
T1 sequence (P05177 whole entry): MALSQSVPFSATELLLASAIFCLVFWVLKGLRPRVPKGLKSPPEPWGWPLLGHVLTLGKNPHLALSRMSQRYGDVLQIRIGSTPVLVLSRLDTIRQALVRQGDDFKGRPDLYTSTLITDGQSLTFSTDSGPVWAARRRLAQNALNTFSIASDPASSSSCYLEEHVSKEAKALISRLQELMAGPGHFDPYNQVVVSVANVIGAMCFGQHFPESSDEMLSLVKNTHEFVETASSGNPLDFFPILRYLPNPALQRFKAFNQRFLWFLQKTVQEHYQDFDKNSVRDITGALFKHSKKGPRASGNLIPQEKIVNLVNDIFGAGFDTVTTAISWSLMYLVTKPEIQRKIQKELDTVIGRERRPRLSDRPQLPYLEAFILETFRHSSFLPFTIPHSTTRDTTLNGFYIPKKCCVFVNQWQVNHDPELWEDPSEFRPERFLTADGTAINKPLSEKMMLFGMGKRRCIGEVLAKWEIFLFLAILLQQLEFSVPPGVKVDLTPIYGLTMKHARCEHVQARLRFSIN

[26] = AUC (0 to last) in C57BL/6 mouse at 10 mg/kg, po by LC-MS/MS analysis; type: ADME, organism-based; parameters: dose 10 mg/kg, time 0 - last, route oral; conditions: in vivo; procedure, shortened: as §1
hERG = hERG (Homo sapiens, UniProt Q12809); assay: Inhibition of human ERG at 3 uM by automated patch clamp assay (reference value: 14%)
Hepatitis B virus = assay: Antiviral activity against Hepatitis B virus infected in human HepG2.117 cells assessed as inhibition of viral DNA level after 3 days by real time PCR; type: functional, organism-based; conditions: HepG2.117, 72 h

Sequence of Cytochrome P450 2C9 (P11712 whole entry): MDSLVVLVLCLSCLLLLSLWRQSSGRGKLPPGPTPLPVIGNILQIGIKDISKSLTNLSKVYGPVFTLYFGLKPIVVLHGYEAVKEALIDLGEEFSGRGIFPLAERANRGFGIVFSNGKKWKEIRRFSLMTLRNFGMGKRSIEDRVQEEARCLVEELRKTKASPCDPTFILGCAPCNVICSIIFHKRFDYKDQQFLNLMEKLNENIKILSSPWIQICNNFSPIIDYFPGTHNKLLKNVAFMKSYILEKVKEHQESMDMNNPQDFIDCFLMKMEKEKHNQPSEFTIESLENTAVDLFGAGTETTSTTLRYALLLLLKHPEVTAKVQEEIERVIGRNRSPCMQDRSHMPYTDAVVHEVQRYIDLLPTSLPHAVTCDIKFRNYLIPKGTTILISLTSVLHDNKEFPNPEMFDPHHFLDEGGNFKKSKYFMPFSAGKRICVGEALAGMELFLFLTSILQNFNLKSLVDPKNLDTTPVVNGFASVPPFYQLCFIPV
Sequence of Cytochrome P450 2D6 (P10635 whole entry): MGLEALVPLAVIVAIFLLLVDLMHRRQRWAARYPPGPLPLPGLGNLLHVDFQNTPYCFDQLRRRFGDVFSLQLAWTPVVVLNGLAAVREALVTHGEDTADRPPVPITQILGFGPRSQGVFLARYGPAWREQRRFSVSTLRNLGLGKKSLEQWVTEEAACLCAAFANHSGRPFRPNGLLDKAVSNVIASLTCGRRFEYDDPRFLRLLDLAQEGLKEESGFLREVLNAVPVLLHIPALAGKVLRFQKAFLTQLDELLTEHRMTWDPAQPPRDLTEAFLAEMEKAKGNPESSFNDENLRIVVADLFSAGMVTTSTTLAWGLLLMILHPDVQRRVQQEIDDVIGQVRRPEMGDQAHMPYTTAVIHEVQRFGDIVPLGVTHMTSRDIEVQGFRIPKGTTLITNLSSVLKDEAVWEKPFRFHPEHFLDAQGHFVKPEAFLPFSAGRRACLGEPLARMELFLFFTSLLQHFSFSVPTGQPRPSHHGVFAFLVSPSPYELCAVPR
Sequence of hERG (Q12809 whole entry): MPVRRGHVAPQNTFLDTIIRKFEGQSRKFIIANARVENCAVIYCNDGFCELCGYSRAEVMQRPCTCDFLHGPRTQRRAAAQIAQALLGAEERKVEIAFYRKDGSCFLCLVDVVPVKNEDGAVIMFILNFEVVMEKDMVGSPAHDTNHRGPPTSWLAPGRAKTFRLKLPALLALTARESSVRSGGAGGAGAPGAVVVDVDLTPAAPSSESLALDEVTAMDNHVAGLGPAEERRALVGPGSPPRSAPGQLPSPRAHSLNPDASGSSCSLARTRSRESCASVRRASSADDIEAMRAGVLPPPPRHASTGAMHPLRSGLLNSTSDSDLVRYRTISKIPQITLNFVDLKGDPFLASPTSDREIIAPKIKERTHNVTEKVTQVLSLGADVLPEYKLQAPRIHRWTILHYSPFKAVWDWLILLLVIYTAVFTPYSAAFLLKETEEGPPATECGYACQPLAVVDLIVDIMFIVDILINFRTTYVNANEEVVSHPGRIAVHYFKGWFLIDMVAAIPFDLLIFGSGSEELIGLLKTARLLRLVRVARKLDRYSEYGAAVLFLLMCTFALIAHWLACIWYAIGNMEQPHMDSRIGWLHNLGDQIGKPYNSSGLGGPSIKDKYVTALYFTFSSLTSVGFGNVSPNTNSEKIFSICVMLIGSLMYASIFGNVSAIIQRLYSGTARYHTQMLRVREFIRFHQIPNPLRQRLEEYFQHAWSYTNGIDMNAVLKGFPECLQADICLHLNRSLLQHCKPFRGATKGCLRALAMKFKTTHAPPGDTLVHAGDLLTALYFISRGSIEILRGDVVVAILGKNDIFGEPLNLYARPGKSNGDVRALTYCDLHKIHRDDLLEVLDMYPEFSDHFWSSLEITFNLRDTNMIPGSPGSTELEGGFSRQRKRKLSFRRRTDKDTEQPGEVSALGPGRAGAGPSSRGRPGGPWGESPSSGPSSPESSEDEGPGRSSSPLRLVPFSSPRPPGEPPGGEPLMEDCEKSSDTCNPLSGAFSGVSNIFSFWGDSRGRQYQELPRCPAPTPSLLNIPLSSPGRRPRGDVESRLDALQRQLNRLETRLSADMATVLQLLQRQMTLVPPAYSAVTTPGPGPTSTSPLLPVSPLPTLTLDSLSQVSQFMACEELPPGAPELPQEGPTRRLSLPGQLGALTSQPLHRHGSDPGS

Question: Which results are given for `Cc1cc(NC(=O)c2cccc(S(=O)(=O)N[C@H]3CCOC3)c2)ccc1F`?
Answer: AUC(0-t) [1]: 1240 ng·h/mL; Tmax [2]: 1 h; half-life [3]: 318 min; half-life [4]: 144 min; Cmax [5]: 7700 ng/mL; metabolised at 0.25 h, 1 µM [6]: 51%; Activity (Salmonella typhimurium): Non-Toxic; AUC(0-inf) [7]: 119 µg·h/mL; AUC(0-t) at 24 h [8]: 12000 ng·h/mL; AUC(0-inf) [9]: 12700 ng·h/mL; IC50 (Cytochrome P450 2D6): > 10 µM; Papp A→B (MDR1 (P-gp)): 7.3 ×10⁻⁶ cm/s; AUC at 24 h [10]: 19200 ng·h/mL; AUC(0-t) [11]: 16400 ng·h/mL; bioavailability [12]: 68%; half-life [13]: 25.2 min; half-life [14]: 66 min; fraction unbound [15]: 0.126; half-life [16]: 336 min; clearance [17]: 34 mL/min/kg; EC50 (HBV genotype D [18]): 120 nM; Vd [19]: 1.3 L/kg; bioavailability [20]: 40%; Tmax [21]: 42 min; Tmax [22]: 1 h; IC50 (Cytochrome P450 2C9): > 10 µM; Cmax [23]: 4380 ng/mL; Cmax [24]: 2110 ng/mL; Activity (HBV genotype D [25]): inactive; IC50 (Cytochrome P450 1A2): > 10 µM; AUC(0-t) [26]: 1990 ng·h/mL; inhibition at 3 µM (hERG): 31%; EC50 (Hepatitis B virus): 430 nM
